The values that follow come from the RNAGym collection of RNA variant scans (doi:10.1101/gad.245936.114).

To fix the notation:
B1: tRNA (parent)
chain: CUCUCGGUAGCCAAGUUGGUUUAAGGCGCAAGACUUUAAUUUAUCACUACGAAAUCUUGAGAUCGGGCGUUCGACUCGCCCCCGGGAGAUUUUUUCCUCGAGCAA

Fewer inactive variants are shown than the library holds.

Variants of B1 are the subject of this data set. The data set can be described thus: nonsense suppression (GFP-seq) (ratio to wild type); higher = more function; SUP4oc tRNA, yeast GFP reporter sort-seq. An outline of the steps:
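Raffinose/galactose medium with 80 mg/L adenine was used to grow yeast carrying genome-integrated tRNA variants (~3% random-mutation library), RFP, and a galactose-driven GFP ochre reporter. Cells went into GFP/RFP bins, which were Illumina-sequenced, and variants with ≥100 reads and ≥30 cells were scored. Nonsense suppression (GFPSEQ) is the per-bin median GFP/RFP weighted by estimated cell share and expressed relative to the unmutated parent tRNA.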
Consider C56G G61C G88U, for which the nonsense suppression is no more than 0.026.

Consider U57A C75U, for which the nonsense suppression came to 0.03.

With U57A C75A, the nonsense suppression was determined as 0.681.

A54C C64U: the nonsense suppression came out at 0.0402.

As to G32A C79A G88A, the nonsense suppression is no more than 0.026.

Turning to A31U C75A, the nonsense suppression was determined as 0.758.

For C34U A62G, the nonsense suppression was no more than 0.026.

In the case of C56U U58C G66U, the nonsense suppression was no more than 0.026.

As to U35A U57G C81U G85C A87U, the nonsense suppression was no more than 0.026.

In the case of A54U G65A, the nonsense suppression turned out to be 0.0335.

As to G59A G84C, the nonsense suppression was no more than 0.026.

Consider U57A G78C, for which the nonsense suppression was no more than 0.026.

A54U A62G: the nonsense suppression was 0.0321.

For the variant A33U A60U, the nonsense suppression came to 0.204.

A60C A62C A87G: the nonsense suppression is no more than 0.026.

Turning to A54C U76G A89G, the nonsense suppression is no more than 0.026.

For the variant C34G U55C, the nonsense suppression came out at 0.276.

A54C U57A: the nonsense suppression came out at 0.0382.

On to A54C C80G, for which the nonsense suppression is 0.0733.

Consider A54C C80U, for which the nonsense suppression is 0.194.

A54C G61A: the nonsense suppression was found to be 0.334.

Consider A54C G61C, for which the nonsense suppression is 0.216.

A54C G69C C75U U76G G85C: the nonsense suppression is no more than 0.026.

Turning to U35C U70A, the nonsense suppression is no more than 0.026.

In the case of G59C G61C, the nonsense suppression was no more than 0.026.

G59C C68A G88U A89C: the nonsense suppression is no more than 0.026.

As for A33U U55C U63A U70C, the nonsense suppression is no more than 0.026.

Turning to A33G U76C, the nonsense suppression was found to be 0.0419.

With A33G U76G, the nonsense suppression is no more than 0.026.

Consider U55C C79U, for which the nonsense suppression worked out at 0.183.

On to U55C C79G, for which the nonsense suppression was found to be 0.035.

As to U58G C77U, the nonsense suppression was no more than 0.026.

On to A33U U63A, for which the nonsense suppression turned out to be 0.0268.

As to A54C G84U, the nonsense suppression came out at 0.0301.

C34G U70G: the nonsense suppression was no more than 0.026.

Turning to A31U U76A, the nonsense suppression was found to be 0.0413.

A54U G69C C81G: the nonsense suppression is no more than 0.026.

In the case of U35G G85U, the nonsense suppression was no more than 0.026.

Turning to A54C G67U, the nonsense suppression is no more than 0.026.

Regarding A31U C64U C72U, the nonsense suppression was no more than 0.026.

Turning to A33G A54G A74C, the nonsense suppression was no more than 0.026.

Regarding A33U U71A, the nonsense suppression is no more than 0.026.

For the variant U58C A89C, the nonsense suppression was no more than 0.026.

In the case of U55C U63A C75G, the nonsense suppression came to 0.0265.

As to A33C U57G C64G, the nonsense suppression was no more than 0.026.

With C34G C81A, the nonsense suppression was no more than 0.026.

A33G G88C: the nonsense suppression was no more than 0.026.

For the variant C34G G86U, the nonsense suppression is no more than 0.026.

For U57G G85C, the nonsense suppression is no more than 0.026.

For the variant C34A G69A, the nonsense suppression was no more than 0.026.

For U55C G73U, the nonsense suppression was found to be 0.0422.

As for U55C G73A, the nonsense suppression worked out at 0.0331.

A33C G61U G66U: the nonsense suppression was no more than 0.026.

In the case of C34G G78C, the nonsense suppression was no more than 0.026.

Take G59C U63A G66A C68U C72A: the nonsense suppression was no more than 0.026.

As for G32C A62U G65C C80A G88A, the nonsense suppression was no more than 0.026.

Turning to C34U G69A A89C, the nonsense suppression is no more than 0.026.

Consider A33G C79U, for which the nonsense suppression stood at 0.0403.

For the variant U55A G85C, the nonsense suppression is no more than 0.026.

Take C56A G65C: the nonsense suppression was no more than 0.026.

In the case of U58C U63C, the nonsense suppression came out at 0.144.

For C34A A87G, the nonsense suppression was no more than 0.026.

For U57A G84U, the nonsense suppression turned out to be 0.0408.

Take C34G G69C: the nonsense suppression is no more than 0.026.

Regarding A54G U71A, the nonsense suppression was no more than 0.026.

Take U57A C81G A89G: the nonsense suppression was no more than 0.026.

Take A54C G78A: the nonsense suppression was 0.107.

For C34G A74U, the nonsense suppression is no more than 0.026.

On to A60C A74G, for which the nonsense suppression was 0.0424.

With A54C U63G, the nonsense suppression was determined as 0.0506.

Turning to A54C U63A, the nonsense suppression is 0.377.

As for A54C U63C, the nonsense suppression stood at 0.729.

In the case of U57A A60C, the nonsense suppression worked out at 0.0859.

Regarding C34U C81A G88C, the nonsense suppression was no more than 0.026.

Consider A33G U63A, for which the nonsense suppression was 0.031.

A33G U63C: the nonsense suppression came to 0.11.

Turning to G59U G88A, the nonsense suppression was no more than 0.026.

On to C56G U58C G66C, for which the nonsense suppression is no more than 0.026.

As for A31U G59A C80U, the nonsense suppression is no more than 0.026.

Turning to G59A G66C, the nonsense suppression is no more than 0.026.

Take U58A G61A: the nonsense suppression amounted to 0.0532.

Turning to G32U U55G A62C, the nonsense suppression was no more than 0.026.

For U35C G61A, the nonsense suppression was 0.0378.

As for A31U G73C C81G, the nonsense suppression is no more than 0.026.

As for U35C A74G, the nonsense suppression was no more than 0.026.

With A33C G61A A62G G73C, the nonsense suppression was no more than 0.026.

With G32U U76C, the nonsense suppression was no more than 0.026.

For A33G G61U, the nonsense suppression is 0.119.

Consider A33G G61A, for which the nonsense suppression is 0.0709.

Turning to A33G G61C, the nonsense suppression amounted to 0.034.

For the variant G59C A87U, the nonsense suppression is no more than 0.026.

As for A31U G73U, the nonsense suppression was no more than 0.026.

For U55C C64G, the nonsense suppression is 0.0515.

As for U35A G73U G84C, the nonsense suppression was no more than 0.026.

For U35C U63G, the nonsense suppression was determined as 0.0352.

As to U57C A87G, the nonsense suppression stood at 0.0399.

Regarding C34U U35G U57C G61A C82U, the nonsense suppression was no more than 0.026.

Turning to U57C C81U G84U, the nonsense suppression is no more than 0.026.

As for G59C C75G, the nonsense suppression was no more than 0.026.

Take C34U A60G: the nonsense suppression was 0.0428.

As for C34U G61A, the nonsense suppression stood at 0.0297.

For C34U G61C, the nonsense suppression was 0.0481.

Regarding G59U A74C C82U, the nonsense suppression is no more than 0.026.

Take A54U G61A: the nonsense suppression came out at 0.611.

In the case of A54U G61U, the nonsense suppression came out at 1.16.

As for U55A G67U, the nonsense suppression was no more than 0.026.

U55G U63G U71C G88A: the nonsense suppression is no more than 0.026.

As to G32C U76A, the nonsense suppression was no more than 0.026.

With G59C G85A, the nonsense suppression stood at 0.114.

In the case of A54C U58A, the nonsense suppression worked out at 0.135.

For U55C C83G, the nonsense suppression turned out to be 0.0314.

Consider A33C U35C C83A, for which the nonsense suppression was no more than 0.026.

In the case of A54C G73C, the nonsense suppression came to 0.0591.

On to U58C G73A, for which the nonsense suppression was found to be 0.0472.

In the case of G32C U63C, the nonsense suppression was no more than 0.026.

With C34A U55A C80A, the nonsense suppression is no more than 0.026.

A33U C75A: the nonsense suppression was 0.192.

Turning to U57A G85A, the nonsense suppression came to 0.165.

In the case of U57A G85U, the nonsense suppression was found to be 0.0736.

As to C34G C64U, the nonsense suppression is no more than 0.026.

On to U57C A60U, for which the nonsense suppression was found to be 0.0266.

For the variant G32C C81G, the nonsense suppression was no more than 0.026.

Turning to G32U G66A, the nonsense suppression was no more than 0.026.

As to G59A U76G C77A, the nonsense suppression is no more than 0.026.

For the variant U57C A89G, the nonsense suppression was no more than 0.026.

Take A31U G61U: the nonsense suppression worked out at 0.0345.

For the variant U55A U71A, the nonsense suppression is no more than 0.026.

Take C34A A54U U71A C75A: the nonsense suppression is no more than 0.026.

For the variant U55A A60C C75U G78C C79G A89G, the nonsense suppression was no more than 0.026.

For the variant A33G G86C, the nonsense suppression turned out to be 0.0374.

As to U58C A60C, the nonsense suppression worked out at 0.0568.

Consider A31U U57A, for which the nonsense suppression was found to be 0.963.

On to U57A U76A, for which the nonsense suppression was no more than 0.026.

In the case of A54C A74C, the nonsense suppression is no more than 0.026.

Consider A54C A74G, for which the nonsense suppression came out at 0.0575.

U55G A89U: the nonsense suppression was no more than 0.026.

For A31U C56A U70C A89G, the nonsense suppression was no more than 0.026.

Regarding A33G U57A U76C, the nonsense suppression is no more than 0.026.

Consider U57A C82A, for which the nonsense suppression is no more than 0.026.

In the case of C34G U71G, the nonsense suppression is no more than 0.026.

Take U57G G78A: the nonsense suppression was 0.0374.

On to C34U A60C C72A, for which the nonsense suppression is no more than 0.026.

Regarding A33U G69C G73A, the nonsense suppression is no more than 0.026.

For U55C, the nonsense suppression was determined as 1.09.

As to U57G C68G C75G, the nonsense suppression was no more than 0.026.

With G32C C56G A60C, the nonsense suppression was 0.275.

Take U57C U58A A62C: the nonsense suppression was no more than 0.026.

With C34U C77G C79G A89U, the nonsense suppression is no more than 0.026.

Turning to U55A U70C, the nonsense suppression was no more than 0.026.

In the case of U57C G73A, the nonsense suppression amounted to 0.0414.

Turning to U57C G61A, the nonsense suppression amounted to 0.0312.

Turning to A31U C81A C82G, the nonsense suppression is no more than 0.026.

As to U57C G66U C81A, the nonsense suppression is no more than 0.026.

Regarding C34U G65A U70A, the nonsense suppression is no more than 0.026.

Take G59U A89G: the nonsense suppression was no more than 0.026.

As for U58G U70C, the nonsense suppression is no more than 0.026.

As for G32A U70A C72A, the nonsense suppression was no more than 0.026.

With C34G C72A, the nonsense suppression is no more than 0.026.

Consider U55C U76A, for which the nonsense suppression came out at 0.15.

Turning to A54C, the nonsense suppression turned out to be 1.16.

On to A54U, for which the nonsense suppression stood at 1.04.

As for A33G G66C, the nonsense suppression was found to be 0.0263.

For the variant C34U A54C C56G G73A G88C, the nonsense suppression is no more than 0.026.

Turning to U55C G84U, the nonsense suppression came out at 0.0453.

For A54C U76C, the nonsense suppression is 0.232.

In the case of A33C U63A, the nonsense suppression was no more than 0.026.

With U55C U63C, the nonsense suppression turned out to be 0.156.
